Bioassay records (PubChem BioAssay)
Dyrk1A ADPGlo: blocks rat Dyrk1A kinase activity; Q63470; ADP-Glo luminescence, NFATc1 peptide; inhibition, % at 12.5 µM; hit rate 0.43% among 310,000; AID 504441; in the data active means inhibition above about 50%
Tb MetRS inh: blocks T. brucei methionyl-tRNA synthetase activity; purified T. brucei MetRS, ATP depletion, Kinase-Glo luminescence; inhibition, % at 11.9 µM; hit rate 0.4% among 360,000; AID 624268;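 active means inhibition above a per-plate cutoff of the control wells' mean inhibition plus 3 SD, cut at about 5.5% in these data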
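Assay system: T. brucei methionyl-tRNA synthetase, purified | Medium: HEPES buffer with MgCl2, KCl, DTT, spermine, BSA, pyrophosphatase | Compound: 11.9 µM single point | Incubation: 15 min enzyme-compound preincubation, 2 h reaction, 10 min detection, 25 °C | Measured by: Kinase-Glo luciferase luminescence reporting remaining unconsumed ATP | Measure: % inhibition normalized to control-well medians | Replication: Singlicate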
PvdQ acylase: blocks Pseudomonas aeruginosa PvdQ acylase activity. hit rate 0.063% among 340,000. inhibition, % at 10 µM. AID 488965. purified PvdQ acylase, fluorescence plate reader; in the data active means inhibition above about 30%, passing the limit was not always enough
CAL PDZ FP-1: CAL PDZ (human) peptide binding inhibition. Q9HD26. purified CAL PDZ, TMR-peptide fluorescence polarization, 1 h. inhibition, % at 24.9 µM. hit rate 0.92% among 300,000;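 active means mean inhibition of at least 30% with at least half of replicates also reaching 30%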
CDK5 p35 inh: blocks human CDK5/p35 kinase activity | Recombinant CDK5/p35, ADP-Glo luminescence, 60 min | inhibition, % at 10 µM | hit rate 0.01% among 330,000;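 active means highest replicate inhibition of at least 50% and at least 75% of replicates reaching 50%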
Target sequence (Q00535 whole entry, looked up): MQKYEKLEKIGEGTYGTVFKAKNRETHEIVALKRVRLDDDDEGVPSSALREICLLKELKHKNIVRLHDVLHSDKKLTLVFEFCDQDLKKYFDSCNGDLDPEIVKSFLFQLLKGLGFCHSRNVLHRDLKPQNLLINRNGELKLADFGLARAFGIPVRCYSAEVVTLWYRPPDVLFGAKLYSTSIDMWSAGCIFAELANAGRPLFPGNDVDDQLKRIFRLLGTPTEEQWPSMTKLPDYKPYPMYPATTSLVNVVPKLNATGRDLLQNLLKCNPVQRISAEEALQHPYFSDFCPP
Target sequence (Q15078 whole entry, looked up): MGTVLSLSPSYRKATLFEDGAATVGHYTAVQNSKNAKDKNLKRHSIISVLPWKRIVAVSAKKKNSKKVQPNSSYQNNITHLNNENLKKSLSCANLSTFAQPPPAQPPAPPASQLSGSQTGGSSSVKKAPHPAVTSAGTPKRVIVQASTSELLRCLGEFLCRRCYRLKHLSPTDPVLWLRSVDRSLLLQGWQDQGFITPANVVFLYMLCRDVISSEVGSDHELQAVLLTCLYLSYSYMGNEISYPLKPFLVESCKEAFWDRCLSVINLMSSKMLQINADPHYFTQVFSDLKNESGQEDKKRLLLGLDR
CAL PDZ FP-2: blocks peptide binding to human CAL PDZ domain | Q9HD26 | purified CAL PDZ, TMR-peptide fluorescence polarization, 1 h | inhibition, % at 20 µM | hit rate 0.02% among 330,000 | AID 504414;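 active means highest replicate inhibition of at least 40%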
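material = purified tagged CAL PDZ domain construct (CerCALP) | buffer or medium = sodium phosphate/NaCl buffer pH 7.4 with TCEP, IgG, Thesit | reagent = TMR-labelled reporter peptide T*-PRC34 bound in PDZ groove | incubation = 1 h room-temperature incubation prior to read | measured by = fluorescence polarization (mP) | evaluation = percent inhibition from loss of millipolarization | control set = unlabelled peptide and DMSO controls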
Tb MetRS conf: Trypanosoma brucei MetRS inhibition confirmed | shares compounds with Tb MetRS inh | T. brucei MetRS enzyme, luminescence (ATP depletion) | inhibition, % at 11.9 µM | hit rate 93% among 1,400; in the data active means inhibition above about 7%
Jurkat cytotox: kills Jurkat cells in T. brucei MetRS counterscreen. inhibition, % at 8.3 µM. shares compounds with Tb MetRS inh. hit rate 12% among 1,400. Jurkat cells viability, ATP luminescence; in the data active means inhibition above about 15%
TbMetRS FP orth: inhibits T. brucei methionyl tRNA synthetase in orthogonal FP test; shares compounds with Tb MetRS inh; purified T. brucei MetRS, fluorescence polarization; inhibition, % at 11.9 µM; hit rate 44% among 1,400; AID 651607; in the data active means inhibition above about 17%
Large screens that a line does not name were inactive (follow-up assays come after a bar, where shown). This is a sample that favours compounds with a hit; in the whole collection about 1.4% have one here.

O=C(Cc1nc2ccccc2[nH]1)c1ccc(Br)cc1	Tb MetRS inh 11 | Tb MetRS conf inactive | Jurkat cytotox inactive | TbMetRS FP orth inactive
Nc1cc2nc[nH]c2cc1N	Tb MetRS inh 6.3 | Tb MetRS conf 10 | Jurkat cytotox inactive | TbMetRS FP orth inactive
O=C1CC(c2ccccc2)c2ccccc21 (stereo unspecified)	none
O=C(Nc1cnccn1)Nc1ccccc1Cl	none
CCn1c(COc2ccc(C)cc2)nnc1SCc1nc2ccccc2[nH]1	Tb MetRS inh 15 (no result: CAL PDZ FP-1) | Tb MetRS conf 20 | Jurkat cytotox inactive | TbMetRS FP orth inactive
CC(C)(C)NC(=O)C(c1ccccc1F)n1c(=O)c(-c2ccccc2)nc2ccccc21 (stereo unspecified)	none (no result: Dyrk1A ADPGlo, PvdQ acylase, CAL PDZ FP-1, CDK5 p35 inh, CAL PDZ FP-2)
NS(=O)(=O)c1cccc(NC(=O)Cc2ccc(Cl)c(Cl)c2)c1	Tb MetRS inh 12 | Tb MetRS conf 19 | Jurkat cytotox inactive | TbMetRS FP orth inactive
COc1cccc(NC(=O)N(C)C[C@H]2OCc3cn(nn3)CCCC(=O)N([C@@H](C)CO)C[C@@H]2C)c1	none (no result: Dyrk1A ADPGlo, PvdQ acylase, CAL PDZ FP-1, CDK5 p35 inh, CAL PDZ FP-2)
Cc1ccc(NC(=O)CS(=O)CC(=O)Nc2ccc3c(c2)OCO3)cc1Cl (stereo unspecified)	Tb MetRS inh 9.8 | Tb MetRS conf 12 | Jurkat cytotox inactive | TbMetRS FP orth inactive
Cc1ccc2nc(-c3ccc(Br)cc3)cc(C(=O)NCC3CCCO3)c2c1 (stereo unspecified)	none (no result: Dyrk1A ADPGlo, PvdQ acylase, CAL PDZ FP-1, CDK5 p35 inh, CAL PDZ FP-2)
Nc1nnc(COc2ccc(Br)cc2Br)s1	Tb MetRS inh 21 | Tb MetRS conf 42 | Jurkat cytotox inactive | TbMetRS FP orth 20
Clc1ccc(OCc2nnc(SCc3nc4ccccc4[nH]3)n2Cc2ccco2)cc1	Tb MetRS inh 11 | Tb MetRS conf 84 | Jurkat cytotox 21 | TbMetRS FP orth 66
COc1ccc(C2CC(c3ccc(Cl)cc3Cl)Nc3nc(N)nn32)cc1 (stereo unspecified)	Tb MetRS inh 7.5 | Tb MetRS conf 14 | Jurkat cytotox inactive | TbMetRS FP orth inactive
c1ccc2[nH]c(CSc3nc4ccccc4s3)nc2c1	Tb MetRS inh 8.1 | Tb MetRS conf 20 | Jurkat cytotox inactive | TbMetRS FP orth inactive
CCOc1ccc(NC(=O)CN2CCN(CC(=O)Nc3ccc(OC)cc3OC)CC2)cc1	none (no result: CAL PDZ FP-2)
O=C(c1cc(=O)[nH]c2ccccc12)N1CC=C(c2ccccc2)CC1	none
COc1cc(C2C(C#N)=C(N)Oc3cc(C)n(CC4CCCO4)c(=O)c32)cc2c1OCO2 (stereo unspecified)	Tb MetRS inh 78 | Tb MetRS conf inactive | Jurkat cytotox inactive | TbMetRS FP orth inactive
O=C(/C=C/[C@H]1O[C@@H](n2ccc(=O)[nH]c2=O)[C@H](O)[C@@H]1O)NCCN1CCOCC1	none (no result: Dyrk1A ADPGlo, PvdQ acylase, CAL PDZ FP-1, CDK5 p35 inh, CAL PDZ FP-2)
O=C(CCN(CCO)Cc1ccccc1)Nc1ccc(Br)cc1	Tb MetRS inh 20 | Tb MetRS conf 40 | Jurkat cytotox inactive | TbMetRS FP orth inactive
Cc1ccc(CN=C2Nc3ccccc3CS2)cc1	Tb MetRS inh 19 | Tb MetRS conf 32 | Jurkat cytotox inactive | TbMetRS FP orth inactive
O=C(C(=O)N1CC=C(c2ccccc2)CC1)c1c[nH]c2ccccc12	Tb MetRS inh 7.4 | Tb MetRS conf 17 | Jurkat cytotox inactive | TbMetRS FP orth inactive
COc1ccc(C(CNC(=O)COc2ccc(-c3ccccc3)cc2)N2CCOCC2)cc1 (stereo unspecified)	none
CCOC(=O)Nc1ccc(Oc2ccccc2)cc1	none
Cc1ccc2[nH]cc(S(=O)(=O)c3ccc(F)cc3)c(=O)c2c1	Tb MetRS inh 29 | Tb MetRS conf 41 | Jurkat cytotox inactive | TbMetRS FP orth inactive
COc1ccc(C(=O)Nc2cccc3ccccc23)cc1	none (no result: CAL PDZ FP-1)
COc1cccc(CN=C2Nc3ccccc3CS2)c1	Tb MetRS inh 6.1 (no result: CAL PDZ FP-2) | Tb MetRS conf 11 | Jurkat cytotox inactive | TbMetRS FP orth inactive
O=C(NCCc1ccc(F)cc1)Nc1ccccc1	none
c1cncc(CN=C2Nc3ccccc3CS2)c1	Tb MetRS inh 8.6 | Tb MetRS conf 17 | Jurkat cytotox inactive | TbMetRS FP orth inactive
N#Cc1ccccc1CSCCNC(=O)Cc1c(F)cccc1Cl	none
O=C1CC(SCc2nc3ccccc3[nH]2)C(=O)N1c1ccc(F)c(Cl)c1 (stereo unspecified)	Tb MetRS inh 29 | Tb MetRS conf 21 | Jurkat cytotox inactive | TbMetRS FP orth inactive
Cc1ccc(C)c(C2=NNC(=NCc3ccccc3)SC2)c1	none
COc1ccc(Br)cc1CSC(=N)N	Tb MetRS inh 11 | Tb MetRS conf inactive | Jurkat cytotox inactive | TbMetRS FP orth inactive
Cc1[nH]c2ccccc2c1C(=O)C(=O)N1CCN(c2ccccc2F)CC1	Tb MetRS inh 7.2 | Tb MetRS conf 20 | Jurkat cytotox inactive | TbMetRS FP orth inactive
N/N=C(/Cc1nc2ccccc2[nH]1)c1ccc([N+](=O)[O-])cc1	Tb MetRS inh 6.0, CAL PDZ FP-1 73 | Tb MetRS conf 88 | Jurkat cytotox inactive | TbMetRS FP orth 66
COc1cccc(S(=O)(=O)Nc2ccc(C(O)(C(F)(F)F)C(F)(F)F)cc2)c1	none (no result: Dyrk1A ADPGlo, PvdQ acylase, CAL PDZ FP-1, CDK5 p35 inh, CAL PDZ FP-2)
CC1=CC(C)(C)Nc2ccc(OC(=O)CN3C(=O)c4ccccc4C3=O)cc21	none
